Legend:
Rat pharmacokinetics = type: in vivo, Sprague Dawley rats; details: Sprague Dawley, plasma
Procedure, shortened: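 Sprague Dawley rats (N = 3) were dosed i.v. at 1 mpk in 70% PEG or by oral gavage as a methylcellulose suspension. Serial blood samples were anticoagulated and centrifuged to plasma. Parent compound was quantified in plasma, and PK parameters were calculated by noncompartmental analysis.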

Caco-2 permeability = type: in vitro ADME; details: human, Caco-2, pH 7.4
Procedure, shortened: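 Caco-2 cells were seeded at 80,000 cells/cm2 on polycarbonate Transwell filters and grown 21–25 days. Monolayers were pre-equilibrated with HBSS pH 7.4 for 30 min at 37 °C. Dosing solution was 50 mM nominal in HBSS, stirred overnight at room temperature, filtered and added apically (A/B) or basolaterally (B/A). Receiver sampled at 15–150 min, in duplicate. Papp (cm/s) by LC/MS/MS.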

PAMPA permeability = type: in vitro ADME
hPPB = type: in vitro ADME; details: human
[1] = molecular target: catalytic domain of recombinant human MMP-8 (Homo sapiens, UniProt P22894); test: MMP-8 biochemical assay
Procedure, shortened: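 FRET cleavage assay with 2 nM recombinant human MMP-8 catalytic domain and 2 μM quenched FRET peptide substrate. Incubated 30 min at 28 °C/80% humidity; fluorescence read at ex 485/em 535 nm.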

[2] = system: collagen antibody-induced arthritis; test: Murine collagen antibody-induced arthritis; type: in vivo, female B10.RIII mice; details: 100 mg/kg twice daily oral gavage from day 4, day 14
Procedure, shortened: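 Female B10.RIII mice, 8–10 weeks old, received 2 mg anti-collagen II monoclonal antibody cocktail i.p., then 37.5 μg LPS i.p. 3 days later. From day 4, compounds or vehicle (1% CMC, 0.015% Tween 80, 10 mL/kg) were given by oral gavage twice daily. Each limb was scored visually daily, days 3–14, and group mean computed. Body weight recorded every other day.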

[3] = molecular target: catalytic domain of human MMP13 (Homo sapiens, UniProt P45452); test: Biochemical MMP-13 FRET assay; details: vs compound 13

catalytic domain of recombinant human MMP-8, sequence (P22894 100-262 limits assumed): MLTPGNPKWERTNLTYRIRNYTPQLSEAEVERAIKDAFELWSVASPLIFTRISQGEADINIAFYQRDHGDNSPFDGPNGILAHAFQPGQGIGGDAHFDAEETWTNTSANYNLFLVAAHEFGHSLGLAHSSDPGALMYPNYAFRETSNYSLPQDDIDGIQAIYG

| SMILES | half-life (Rat pharmacokinetics) [h] | Papp A→B at 150 min, 50 mM (Caco-2 permeability) [×10⁻⁶ cm/s] | Papp B→A at 150 min, 50 mM (Caco-2 permeability) [×10⁻⁶ cm/s] | Papp (PAMPA permeability) [×10⁻⁶ cm/s] | hPPB (% bound) (hPPB) | IC50 [1] [µM] | overall mean arthritic score vs vehicle control [2] | loss of potency relative to 13 [3] [fold] |
| --- | --- | --- | --- | --- | --- | --- | --- | --- |
| CCNC(=O)c1nc(-c2ccc3[nH]c(-c4nc(C)no4)cc3c2)c(C)[nH]1 [Compound 15, 4-Methyl-5-[2-(3-methyl-[1,2,4]oxadiazol-5-yl)-1H-indol-5-yl]-1H-imidazole-2-carboxylic Acid Ethylamide] | 1.8 |  |  |  |  |  |  |  |
| Cc1noc(-c2cc3cc(-c4nc(C(=O)NCc5ccncc5)[nH]c4C)ccc3[nH]2)n1 [Compound 17, 4-Methyl-5-[2-(3-methyl-[1,2,4]oxadiazol-5-yl)-1H-indol-5-yl]-1H-imidazole-2-carboxylic Acid (Pyridin-4-ylmethyl)-amide] | 0.9 | 3.5 | 9 | 29 | 93 | 3.1 | significantly reduced |  |
| Cc1noc(-c2cc3cc(-c4[nH]c(C(=O)NCc5ccccc5)nc4C)ccc3[nH]2)n1 [Compound 21, 4-Methyl-5-[2-(3-methyl-[1,2,4]oxadiazol-5-yl)-1H-indol-5-yl]-1H-imidazole-2-carboxylic Acid Benzylamide] |  |  |  |  |  |  |  | 10 |

From article PMC8319936 (ACS Omega, 2021)
